# Paper PMC4709821 (ACS Infectious Diseases, 2015)
# Assays:
# [1] = test system: Rlm1-lacZ reporter of CWIP activity; assay: Rlm1-lacZ cell wall integrity pathway; assay type: cell-based, S. cerevisiae; conditions: exposure of cells harboring the reporter plasmid
# Method in brief: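 S. cerevisiae CRY2 (W303 background) carried a plasmid with lacZ driven by two consensus Rlm1 binding sites. Cells were grown overnight in SC lacking uracil at 30 °C, diluted to 0.1 OD600 in YPD and grown to 0.4. They were dispensed at 0.05 OD600, and test compound was pinned in. Plates stood 4 h at room temperature before Gal-Screen luminescence read-out against solvent wells. Values are the mean of three replicates.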
# Mpk1 phosphorylation = assay: Western blot of Mpk1 phosphorylation in C. neoformans; assay type: cell-based; conditions: exponential phase cells, MPK1-FLAG strain
# C. neoformans [2] = assay: Alamar blue viability assay with and without 1 M sorbitol; assay type: cell-based, Cryptococcus neoformans
# Method in brief: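 C. neoformans was grown overnight in YPD at 30 °C and seeded at 1.5 × 10^4 cells/mL into a dilution series of test compound, in synthetic complete medium with or without 1 M sorbitol. Plates ran 24 h at 37 °C, then Alamar blue (1:10) was added for 2 h at 37 °C. Fluorescence (Ex 544/Em 590) was compared to DMSO wells, and IC50 was obtained by curve fitting.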
# C. neoformans H99 cells = assay: Checkerboard assay of interaction with caspofungin; assay type: cell-based, Cryptococcus neoformans
# HEK293 cells = assay: Mammalian cell cytotoxicity; assay type: cell-based, human; conditions: higher concentrations not tested
# [3] = Stability in human plasma; assay type: in vitro ADME; conditions: after 5 h of incubation
# [4] = Stability in mouse plasma; assay type: in vitro ADME; conditions: after 5 h of incubation
# [5] = test system: protein kinase C 1 (Pkc1); assay: Cellular protein kinase C activity; assay type: biochemical, C. neoformans; conditions: cell lysates
# Method in brief: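 Cells were grown overnight in YPD at 30 °C, washed three times in DPBS, adjusted to 1 × 10^7 cells/mL and lysed with glass beads in kit extraction buffer. Equal total protein plus a dilution series of test compound went into each reaction with a fluorescent Pkc1-specific substrate for 30 min. Products were separated on agarose gel, quantified by densitometry and expressed as % of DMSO reactions. Staurosporine served as reference inhibitor.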
# [6] = test system: C. neoformans strain CM108; assay: MIC at 30 and 37 °C with strain CM108; assay type: cell-based; conditions: Cryptococcus neoformans
# Method in brief: (§1)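 MIC was determined by the CLSI-approved method, read at a 72 h end point. Congenic CM108 and mpk1Δ strains came from the Fungal Genetics Stock Center. CM108 was tested at 30 and 37 °C and mpk1Δ at 30 °C.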
# C. neoformans mpk1Δ = assay: MIC against the congenic mpk1Δ strain; assay type: cell-based, Cryptococcus neoformans; conditions: 30 °C
# Method in brief: as §1
# C. neoformans [7] = conditions: cited from earlier work
smiles,measurement,setting,value
O=S(=O)(O)c1cc(Nc2nc(Nc3ccccc3)nc(N(CCO)CCO)n2)ccc1/C=C/c1ccc(Nc2nc(Nc3ccccc3)nc(N(CCO)CCO)n2)cc1S(=O)(=O)O [Calcofluor white],increase in β-galactosidase activity,[1],5 fold
same,Mpk1 phosphorylation caused by the agent alone,Mpk1 phosphorylation,induced phosphorylation of Mpk1
"Cc1ccc(C(C)C)c(OCCn2c(S)nc3ccccc32)c1 [Compound 1, 1-(2-(2-isopropyl-5-methylphenoxy)ethyl)-1H-benzo[d]imidazole-2(3H)-thione]",sorbitol suppression of anticryptococcal activity,C. neoformans [2],sorbitol-suppressable
same,fractional inhibitory concentration index (FICI),"C. neoformans H99 cells; combination of 1 with caspofungin, 1 at 2-fold below its MIC",0.625
same,reduction of the concentration of caspofungin needed to inhibit C. neoformans,C. neoformans H99 cells; subinhibitory concentrations of 1,8 fold
same,concentration up to which nontoxic,HEK293 cells,≥ 80 µM
same,remaining intact in plasma,[3],100%
same,remaining intact in plasma,[4],100%
same,protein kinase C activity as percentage of DMSO-treated samples,[5]; concentrations as high as 10-fold above its MIC,91 ± 3%
same,MIC,"[6]; CM108, 30 °C",16 µg/mL
same,MIC,"[6]; CM108, 37 °C",8 µg/mL
same,activity against strain from which MPK1 has been deleted,C. neoformans mpk1Δ,active
CCN(CC)CCOc1ccc(C(=C(Cl)c2ccccc2)c2ccccc2)cc1 [clomiphene],AK signal / cell lysis,C. neoformans [7]; positive control of the screen,strong AK signal
OC(Cn1cncn1)(Cn1cncn1)c1ccc(F)cc1F [fluconazole],AK activity compared to solvent controls,C. neoformans [7],no increase
"CN[C@@H]1C[C@H]2O[C@@](C)([C@@H]1OC)n1c3ccccc3c3c4c(c5c6ccccc6n2c5c31)C(=O)NC4 [staurosporine, reference compound]",reduction in Pkc1 activity,[5]; data not shown,25%
